Assay outcomes as filed in PubChem.
HSP90 inh: HSP90 inhibitors, primary screen, cell lysate, luminescence | Heat shock protein HSP 90 (rabbit reticulocyte lysate; luciferase refolding) | AID 1789, 2009 | inhibition, % at 5.6 µM | Rabbit reticulocyte lysate, luciferase refolding luminescence, 3 h | 0.91% of 290,000 active;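 active means inhibition above the screen-wide mean plus 3 SD, computed separately per campaign, cut at about 16% in these data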;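 further: 0% = DMSO wells and 100% = 60 µM geldanamycin wells; inhibitors lower the luminescence because luciferase stays unfolded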
SENP8 block-1: human SENP8 protease inhibitors, primary screen, biochemical, fluorescence, Nedd8 protein substrate, uHTS | inhibition, % at 20 µM | recombinant SENP8 | AID 602440, 2012 | 0.64% of 360,000 active | Sentrin-specific protease 8 (Homo sapiens), Q96LD8; in the data active means inhibition mostly above about 40%, no sharp cut-off; inactive means mostly below about 27%
SENP1 FRET inh: human SENP1 catalytic domain inhibitors, primary screen, biochemical, FRET, uHTS | AID 624204, 2012 | inhibition, % at 10 µM | 0.21% of 360,000 active | Sentrin-specific protease 1 (Homo sapiens), Q9P0U3 | recombinant SENP1 catalytic domain, CyPet-SUMO1-YPet FRET cleavage;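 active means inhibition at least 30% at 10 µM, raw YFP signal under a set limit, fluorescence ratio 0.5 to 1.5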;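 further: 0% = enzyme with DMSO and 100% = no enzyme wells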
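Assay system: hSENP1 catalytic domain, recombinant. Amount: SENP1 enzyme, 20 pM final. Schedule: 50 min reaction, RT, dark. Technique: FRET, CFP and YFP emission. Control set: no-enzyme wells low, DMSO-plus-enzyme wells high control.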
SENP6 inh: SENP6 protease inhibitors, primary screen, biochemical, luminescence, uHTS. Sentrin-specific protease 6 (Homo sapiens), Q9GZR1. inhibition, % at 10 µM. Recombinant SENP6 catalytic domain, aminoluciferin luminescence. AID 2599, 2010. 1.8% of 330,000 active;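 active means inhibition above about 50% at the single tested dose, limit read from the data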;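 further: plate controls were DMSO wells with enzyme for no effect and DMSO wells lacking enzyme for full effect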
Target sequence (Q9GZR1 628-1112 limits assumed): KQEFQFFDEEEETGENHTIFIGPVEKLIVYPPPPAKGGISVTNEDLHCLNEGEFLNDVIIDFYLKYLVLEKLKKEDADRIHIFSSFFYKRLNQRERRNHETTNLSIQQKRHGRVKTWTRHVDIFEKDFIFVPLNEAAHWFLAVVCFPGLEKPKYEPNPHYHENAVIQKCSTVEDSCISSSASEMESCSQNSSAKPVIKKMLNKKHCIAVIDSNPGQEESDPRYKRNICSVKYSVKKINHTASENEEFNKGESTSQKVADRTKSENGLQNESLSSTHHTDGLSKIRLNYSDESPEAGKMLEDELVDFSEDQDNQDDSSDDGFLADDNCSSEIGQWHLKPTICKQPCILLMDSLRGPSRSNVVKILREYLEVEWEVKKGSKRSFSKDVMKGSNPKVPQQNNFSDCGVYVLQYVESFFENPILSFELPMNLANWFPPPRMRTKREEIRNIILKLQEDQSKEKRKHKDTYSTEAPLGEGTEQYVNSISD
SENP7 block: SENP7 protease inhibitors, primary screen, biochemical, luminescence, uHTS; 1.5% of 330,000 active; inhibition, % at 5 µM; Sentrin-specific protease 7 (Homo sapiens), Q9BQF6; recombinant SENP7, Z-RLRGG-aminoluciferin luminescence, 40 min;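 active means inhibition above about 50% at the single test dose, limit read from the data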;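 further: plate controls were DMSO with enzyme for no effect and no enzyme buffer wells for full effect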
SENP8 block-2: SENP8 protease inhibitors, primary screen, biochemical, luminescence | Sentrin-specific protease 8 (Homo sapiens), Q96LD8 | AID 2540, 2010 | purified SENP8, Z-RLRGG-aminoluciferin cleavage | inhibition, % at 10 µM | 1.2% of 330,000 active; in the data active means inhibition above about 50%
SENP8 confirm: SENP8 protease inhibitors, retest, confirmation, biochemical, luminescence, single concentration; shares compounds with SENP7 block; Recombinant SENP8, Z-RLRGG-aminoluciferin luminescence, 60 min; inhibition, % at 12.5 µM; 40% of 6,200 active; AID 488912, 2010;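 active means mean inhibition across replicates above about 50%, limit read from the data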
SENP6 conf: SENP6 protease inhibitors, confirmation, biochemical, luminescence, single concentration | inhibition, % at 12.5 µM | shares compounds with SENP7 block | recombinant SENP6, Z-RLRGG-aminoluciferin luminescence | 58% of 6,200 active
SENP7 conf: SENP7 protease inhibitors, retest, confirmation, biochemical, luminescence, single concentration | shares compounds with SENP7 block | recombinant SENP7, Z-RLRGG-aminoluciferin luminescence, 40 min | inhibition, % at 12.5 µM | 69% of 6,200 active
Casp3 select: caspase-3 protease inhibitors, confirmation, selectivity assay for SENP inhibitor project, biochemical, single concentration; shares compounds with SENP7 block; purified caspase-3, Z-DEVD-aminoluciferin luminescence, 60 min; inhibition, % at 12.5 µM; 60% of 6,200 active;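 active means mean inhibition above about 50%, limit read from the data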;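 further: plate controls were enzyme with DMSO for no effect and wells without caspase-3 for full effect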
Target sequence (P42574 28-227 limits assumed): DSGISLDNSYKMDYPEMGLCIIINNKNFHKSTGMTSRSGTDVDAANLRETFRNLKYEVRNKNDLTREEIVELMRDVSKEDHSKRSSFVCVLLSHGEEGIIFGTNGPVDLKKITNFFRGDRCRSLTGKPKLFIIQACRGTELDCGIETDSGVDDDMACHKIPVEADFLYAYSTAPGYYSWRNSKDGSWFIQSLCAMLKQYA
Luc interf: interferes with luciferase luminescence in SENP counter-screen | shares compounds with SENP7 block | Pre-incubated SENP8/Z-RLRGG-aminoluciferin, luciferase luminescence interference | inhibition, % at 12.5 µM | 39% of 6,200 active;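 active means mean inhibition above about 50% when retested at one dose, limit read from the data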;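 further: plate controls were DMSO wells with completed reaction for no effect and substrate without enzyme for full effect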
* = called active by the depositor. Shown are actives, neighbours in structure and some others; about 2.9% of the full set was active somewhere.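 How the source made its calls, unless noted: active means mean inhibition above about 50% in the one-dose retest (limit read from the data); inactive means the rest.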

What do the screens show for `Cc1cccc(C(=O)NNC(=O)c2ccc(Cl)cc2)c1O`?
HSP90 inh: -0.8; SENP8 block-1: 1.0; SENP1 FRET inh: 2.0; SENP6 inh: 54.7*; SENP7 block: 30.7; SENP8 block-2: 29.5; SENP8 confirm: 52.3*; SENP6 conf: 47.9; SENP7 conf: 77.3*; Casp3 select: 71.1*; Luc interf: 62.2*

Results for Oc1ccccc1OCc1nc2ccccc2s1 ?
HSP90 inh: 3.1; SENP8 block-1: 9.6; SENP1 FRET inh: 2.4; SENP6 inh: 82.2*; SENP7 block: 80.9*; SENP8 block-2: 69.6*; SENP8 confirm: -4.5; SENP6 conf: 76.1*; SENP7 conf: 93.6*; Casp3 select: 78.2*; Luc interf: 80.0*

Results for Cc1cc2sc(C(=O)O)c(C)c2s1 ?
HSP90 inh: -2.8; SENP8 block-1: 17.3; SENP1 FRET inh: 1.3; SENP6 inh: -6.7; SENP7 block: -0.6; SENP8 block-2: -2.3

What do the screens show for `COc1ccc(C(=O)Nc2ccccc2)cc1NC(=O)c1ccc([N+](=O)[O-])cc1`?
HSP90 inh: 5.7; SENP8 block-1: 14.3; SENP1 FRET inh: 1.8; SENP6 inh: -7.1; SENP7 block: -7.0; SENP8 block-2: -2.4

Results for Cc1cc(C(=O)Nn2cnnc2)ccc1[N+](=O)[O-] ?
HSP90 inh: 2.5; SENP8 block-1: 16.7; SENP1 FRET inh: 1.6; SENP6 inh: 81.3*; SENP7 block: 77.8*; SENP8 block-2: 71.8*; SENP8 confirm: 68.9*; SENP6 conf: 65.0*; SENP7 conf: 92.4*; Casp3 select: 92.6*; Luc interf: 76.5*

Results for COc1cccc(NC(=O)COC(=O)/C=C/c2c(C)nn(-c3ccccc3)c2C)c1 ?
SENP8 block-1: 4.0; SENP1 FRET inh: 1.3; SENP6 inh: -17.1; SENP7 block: 5.1; SENP8 block-2: -0.6

How did CC(=O)Oc1cccc(-c2nc3ccccc3c(=O)o2)c1 do in these assays?
HSP90 inh: -2.5; SENP8 block-1: -7.6; SENP1 FRET inh: 2.6; SENP6 inh: -15.2; SENP7 block: -20.6; SENP8 block-2: -16.5

What do the screens show for `Cc1ccc(N=C/C(C(=O)C(F)(F)F)=C(\O)c2ccco2)cc1Cl`?
HSP90 inh: 2.4; SENP8 block-1: -245.7; SENP1 FRET inh: -21.6; SENP6 inh: 67.6*; SENP7 block: 58.6*; SENP8 block-2: 37.3; SENP8 confirm: -6.0; SENP6 conf: 0.2; SENP7 conf: 38.8; Casp3 select: 18.2; Luc interf: 54.1*

Results for CCCCN(C=O)c1c(CC)nc2ccc(C(=O)N3CCN(c4ccccc4)CC3)cn12 ?
SENP8 block-1: -7.6; SENP1 FRET inh: 0.6

Results for CCOC(=O)c1sc(NC(=O)c2ccc3ncsc3c2)nc1C ?
HSP90 inh: 12.4; SENP8 block-1: -126.1; SENP1 FRET inh: -157.4; SENP6 inh: 1.9; SENP7 block: 59.2*; SENP8 block-2: 10.8; SENP8 confirm: -9.4; SENP6 conf: -7.5; SENP7 conf: -3.1; Casp3 select: 11.8; Luc interf: 2.5

Results for O=[N+]([O-])c1ccc(N/N=C/c2ccccc2O)cc1 ?
HSP90 inh: -9.0; SENP8 block-1: -84.3; SENP1 FRET inh: -24.1; SENP6 inh: 69.6*; SENP7 block: 49.8; SENP8 block-2: 58.4*; SENP8 confirm: -2.4; SENP6 conf: 41.0; SENP7 conf: 83.2*; Casp3 select: 26.0; Luc interf: 19.1

Results for O=C(COc1ccc(F)cc1)c1ccc2c(c1)CCCC2 ?
HSP90 inh: -0.9; SENP8 block-1: 10.0; SENP1 FRET inh: 0.6; SENP6 inh: 18.5; SENP7 block: 8.7; SENP8 block-2: 5.2

Results for COc1ccc(N2C(=O)C(Cl)=C(N3CCN(Cc4ccccc4)CC3)C2=O)cc1 ?
HSP90 inh: -3.8; SENP8 block-1: 17.4; SENP1 FRET inh: 2.4

How did COc1cccc(-c2nc(CS(=O)(=O)CC(=O)N3CCCCC3)c(C)o2)c1 do in these assays?
HSP90 inh: 3.6; SENP8 block-1: 17.8; SENP1 FRET inh: 0.3; SENP6 inh: -15.6; SENP7 block: 2.3; SENP8 block-2: -9.9

What do the screens show for `COc1ccc(NCc2ccc3c(c2)OCO3)cc1Cl`?
HSP90 inh: -1.7; SENP8 block-1: 9.5; SENP1 FRET inh: 0.5; SENP6 inh: 10.5; SENP7 block: 0.6; SENP8 block-2: -2.9

How did Cc1cc(-c2ccc3c(c2)COc2c4ccccc4nn2-3)on1 do in these assays?
SENP8 block-1: -356.3; SENP1 FRET inh: -2.4; SENP6 inh: 93.1*; SENP7 block: 49.2; SENP8 block-2: 86.2*; SENP8 confirm: -27.8; SENP6 conf: 7.3; SENP7 conf: 37.1; Casp3 select: 25.5; Luc interf: 7.1

How did OC[C@@H]1CN(Cc2cccnc2)C[C@H](n2cnc3c(N4CCN(c5ccccc5)CC4)ncnc32)O1 do in these assays?
SENP8 block-1: 11.4; SENP1 FRET inh: -0.5

How did Cc1cccn2cc(-c3cc4ccccc4oc3=O)nc12 do in these assays?
HSP90 inh: 6.7; SENP8 block-1: -456.4; SENP1 FRET inh: -104.5; SENP6 inh: 22.2; SENP7 block: 22.9; SENP8 block-2: 23.0
